This is an account of results in ChEMBL document CHEMBL4354876, “A Selective Modulator of Peroxisome Proliferator-Activated Receptor γ with an Unprecedented Binding Mode” (J Med Chem, 2020).

Broadly, the EC50 is the concentration giving half of the maximal effect.

The source made the active and inactive calls. No cut-off for these calls is given here. A value given as a limit tells only on which side of the number the result lay.

The target in data set [1] is T1, Peroxisome proliferator-activated receptor alpha (Homo sapiens) (UniProt Q07869).
T1 sequence (whole entry): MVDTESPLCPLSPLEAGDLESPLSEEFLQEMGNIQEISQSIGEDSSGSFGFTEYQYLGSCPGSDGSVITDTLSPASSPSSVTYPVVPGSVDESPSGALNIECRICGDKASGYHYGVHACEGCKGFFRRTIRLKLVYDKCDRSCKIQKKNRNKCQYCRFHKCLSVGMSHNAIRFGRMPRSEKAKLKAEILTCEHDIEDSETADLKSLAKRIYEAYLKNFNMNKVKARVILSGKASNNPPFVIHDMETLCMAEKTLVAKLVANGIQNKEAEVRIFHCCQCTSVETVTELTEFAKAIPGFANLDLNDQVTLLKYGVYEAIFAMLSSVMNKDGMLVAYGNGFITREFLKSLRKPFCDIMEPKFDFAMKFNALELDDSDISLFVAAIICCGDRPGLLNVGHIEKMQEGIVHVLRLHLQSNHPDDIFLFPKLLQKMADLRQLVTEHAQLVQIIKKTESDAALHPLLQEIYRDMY
The data set is described as follows: Partial agonist activity at Gal4-fused PPARalpha LBD (unknown origin) expressed in HEK293T cells after 14 to 16 hrs by dual-Glo luciferase assay relative to GW7647. The format is cell-based. Put shortly:
(§1)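 Gal4 hybrid reporter assay in transiently transfected HEK293T cells. Constructs fuse the yeast Gal4 DNA-binding domain to the human receptor LBD. Firefly luciferase is the reporter. Constitutive renilla luciferase monitors transfection efficiency and toxicity. EC50 and maximal relative activation are reported as mean±S.E.M., n≥3.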

A short description of data set [2]: Effect on recombinant PPARgamma LBD/N-terminal GFP-fused RXRalpha mutant LBD (unknown origin) protein-protein dimerization at 10 uM measured after 2 hrs by HTRF assay. Conditions: human. In a few lines: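 Cell-free HTRF assay of PPARγ–RXRα dimerization on recombinant proteins.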
A general note: TR-FRET usually uses a lanthanide donor and a delayed reading to cut background.

The target in data set [3] is T2, Peroxisome proliferator-activated receptor delta (Homo sapiens, UniProt Q03181).
T2 sequence (Q03181 whole entry): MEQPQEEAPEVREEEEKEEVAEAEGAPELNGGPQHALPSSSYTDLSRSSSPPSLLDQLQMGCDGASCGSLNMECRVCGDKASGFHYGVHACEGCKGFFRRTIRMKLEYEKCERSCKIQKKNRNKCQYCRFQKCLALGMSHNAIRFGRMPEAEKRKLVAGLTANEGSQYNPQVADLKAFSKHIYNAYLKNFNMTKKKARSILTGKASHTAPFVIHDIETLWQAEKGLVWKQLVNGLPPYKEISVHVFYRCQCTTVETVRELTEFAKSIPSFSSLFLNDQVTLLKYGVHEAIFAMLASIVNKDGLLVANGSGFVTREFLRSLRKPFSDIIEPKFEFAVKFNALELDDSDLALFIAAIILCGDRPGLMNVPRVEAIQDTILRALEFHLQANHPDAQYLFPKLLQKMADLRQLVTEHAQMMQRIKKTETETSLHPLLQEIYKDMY
The experiment in a line: Partial agonist activity at Gal4-fused PPARdelta LBD (unknown origin) expressed in HEK293T cells after 14 to 16 hrs by dual-Glo luciferase assay. In kind it is cell-based. In a few lines: as §1

The target in data set [4] is T3, Peroxisome proliferator-activated receptor gamma (Homo sapiens, UniProt P37231).
T3 sequence (P37231 whole entry): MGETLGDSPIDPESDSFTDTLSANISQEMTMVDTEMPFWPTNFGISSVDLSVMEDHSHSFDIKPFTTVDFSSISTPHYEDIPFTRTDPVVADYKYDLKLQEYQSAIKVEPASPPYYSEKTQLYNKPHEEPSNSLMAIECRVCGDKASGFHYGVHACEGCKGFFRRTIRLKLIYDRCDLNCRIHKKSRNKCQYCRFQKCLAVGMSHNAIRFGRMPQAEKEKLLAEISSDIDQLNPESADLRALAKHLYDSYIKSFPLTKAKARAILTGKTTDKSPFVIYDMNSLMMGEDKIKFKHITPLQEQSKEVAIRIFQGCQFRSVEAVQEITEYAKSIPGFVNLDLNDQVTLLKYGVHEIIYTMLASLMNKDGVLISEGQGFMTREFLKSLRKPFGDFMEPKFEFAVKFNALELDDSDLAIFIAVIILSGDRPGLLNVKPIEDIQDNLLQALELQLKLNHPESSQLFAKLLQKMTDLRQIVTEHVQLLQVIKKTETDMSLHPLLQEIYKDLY
The data set is described as follows: Partial agonist activity at Gal4-fused PPARgamma LBD (unknown origin) expressed in HEK293T cells after 14 to 16 hrs by dual-Glo luciferase assay. The format is cell-based. In a few lines: as §1

Data set [5] addresses T4, Peroxisome proliferator-activated receptor alpha (Homo sapiens, UniProt Q07869).
T4 sequence (Q07869 whole entry): T1 sequence (whole entry)
The data set is described as follows: Partial agonist activity at Gal4-fused PPARalpha LBD (unknown origin) expressed in HEK293T cells after 14 to 16 hrs by dual-Glo luciferase assay. In kind it is cell-based. Put shortly: as §1

Data set [6] deals with T5, Peroxisome proliferator-activated receptor delta (Homo sapiens) (UniProt Q03181).
T5 sequence (whole entry): T2 sequence (Q03181 whole entry)
The experiment in a line: Partial agonist activity at Gal4-fused PPARdelta LBD (unknown origin) expressed in HEK293T cells after 14 to 16 hrs by dual-Glo luciferase assay relative to L165041. In kind it is cell-based. In a few lines:
as §1

In data set [7] the target is T6, Peroxisome proliferator-activated receptor gamma (Homo sapiens) (UniProt P37231).
T6 sequence (whole entry): T3 sequence (P37231 whole entry)
The experiment in a line: Partial agonist activity at recombinant N-terminal GFP-fused PPARgamma LBD (unknown origin) assessed as increase in biotinylated-CBP peptide recruitment measured after 2 hrs by HTRF assay. In a few lines:
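Cell-free HTRF assay of CBP coactivator recruitment to recombinant PPARγ protein.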

Data set [8] concerns the target T7, RXR alpha/PPAR gamma (Homo sapiens) (UniProt P37231+P19793). The data set is described as follows: Partial agonist activity at 1:1 Gal4-fused PPARgamma LBD/Gal4-fused RXRalpha (unknown origin) expressed in HEK293T cells after 14 to 16 hrs by dual-Glo luciferase assay. The format is cell-based. Put shortly:
(§2)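 Gal4-PPARγ hybrid reporter assay in HEK293T cells with Gal4-RXRα co-transfected. Firefly luciferase is the read-out, with constitutive renilla as the transfection and viability control. Efficacy is expressed relative to pioglitazone (1 µM). Activity data are normalized to counter variations in receptor protein amount.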

The subject of data set [9] is PPARgamma/RXR (Homo sapiens). The experiment in a line: Partial agonist activity at PPARgamma/RXR (unknown origin) expressed in HEK293T cells at 0.1 to 1 uM after 14 to 16 hrs by PPRE1 reporter gene based dual-Glo luciferase assay. Particulars: HEK-293T. A general note: A reporter such as luciferase makes a cellular process visible.
Data set [10] deals with T6, Peroxisome proliferator-activated receptor gamma (Homo sapiens). The data set is described as follows: Partial agonist activity at Gal4-fused PPARgamma LBD (unknown origin) expressed in HEK293T cells after 14 to 16 hrs by dual-Glo luciferase assay relative to pioglitazone. The format is cell-based. In a few lines: as §1
In data set [11] the target is T7, RXR alpha/PPAR gamma (Homo sapiens). The data set is described as follows: Partial agonist activity at 1:2 Gal4-fused PPARgamma LBD/Gal4-fused RXRalpha (unknown origin) expressed in HEK293T cells at 0.1 to 1 uM after 14 to 16 hrs by dual-Glo luciferase assay. The format is cell-based. In a few lines: as §2
Data set [12] has as its target T5, Peroxisome proliferator-activated receptor delta (Homo sapiens). The experiment in a line: Partial agonist activity at Gal4-fused PPARdelta LBD (unknown origin) expressed in HEK293T cells at 10 uM after 14 to 16 hrs by dual-Glo luciferase assay. In kind it is cell-based.

As for `CCCCCC[C@@H](Sc1nc2ccc(NS(=O)(=O)c3ccc(Cl)cc3Cl)cc2s1)C(=O)O`, the max activation in data set [1] stood at 18%; in [6], 26%; in data set [10], 101%. For the same compound, in data set [2], the Activity result is reported as “Not Active”. The EC50 in data set [3] is 810 nM; in data set [4], 1.6 nM; in [5], 430 nM; in data set [9], 160 nM. The outcome in data set [7], in [8] and in [11] was Active.
As for `CCCCCCC(Sc1nc2ccc(NC(=O)c3ccc(C(C)(C)C)cc3)cc2s1)C(=O)O` (centres undefined), the max activation came to 12% in data set [1], 22% in [6] and 19% in data set [10]. Also, the EC50 in data set [3] was 6200 nM; in data set [4] it was 4300 nM; in [5], 3100 nM.
Turning to `CCCCCCC(Sc1nc2ccc(NCc3ccccc3)cc2s1)C(=O)O` (centres undefined), the max activation was 28% in data set [1], 19% in [6] and 47% in [10]. Further, the EC50 was found to be 6100 nM in data set [3], 1700 nM in data set [4] and 1000 nM in data set [5].
Take `CCCCCCC(Sc1nc2ccc(NCc3ccc4ccccc4c3)cc2s1)C(=O)O` (centres undefined): the max activation came to 32% in data set [1], 23% in data set [6] and 53% in data set [10]. Moreover, the values for the EC50 in [3], in data set [4] and in [5] were 4300 nM, 3000 nM and 4000 nM, respectively.
As to `CCCCC(Sc1nc2ccc(NC(=O)c3ccc(C(C)(C)C)cc3)cc2s1)C(=O)O` (centres undefined), in data set [12], the outcome was inactive. For the same compound, the max activation in data set [1] amounted to 11%; in [10], 7.1%. Also, the EC50 came out at 3700 nM in data set [4] and 4400 nM in [5].
Take `CCCCCCC(Sc1nc2ccc(NCc3ccc(Cl)c(Cl)c3)cc2s1)C(=O)O` (centres undefined): the max activation is 26% in [1] and 73% in [10]. Moreover, the results for the EC50 in data set [3], in [4] and in data set [5] were over 10000 nM, 2800 nM and 1400 nM, respectively.
Take `CCCCCCC(Sc1nc2ccc(NS(=O)(=O)c3ccc(Cl)cc3)cc2s1)C(=O)O` (centres undefined): the max activation in data set [1] stood at 16%; in [6] it was 21%; in data set [10], 39%. Also, the EC50 in data set [3] is 5300 nM; in data set [4], 50 nM; in data set [5], 700 nM.
Regarding `CCCCCCC(Sc1nc2ccc(NC(=O)c3ccccc3)cc2s1)C(=O)O` (centres undefined), the max activation turned out to be 31% in data set [1], 27% in data set [6] and 43% in data set [10]. Further, the figures for the EC50 in [3], in data set [4] and in [5] were 7000 nM, 4900 nM and 770 nM, respectively.
With `CCCCCCC(Sc1nc2ccc(NCc3ccc(-c4ccccc4)cc3)cc2s1)C(=O)O` (centres undefined), the max activation in [1] was found to be 26%; in data set [10] it was 34%. The figures for the EC50 in data set [3], in data set [4] and in data set [5] were over 10000 nM, 770 nM and 400 nM, respectively.
In the case of `CCCCCCC(Sc1nc2ccc(NCc3ccc(Cl)cc3)cc2s1)C(=O)O` (centres undefined), the outcome in data set [12] was inactive. For the same compound, the max activation in data set [1] came out at 37%; in [10], 50%. Moreover, the results for the EC50 in data set [4] and in data set [5] were 2400 nM and 1360 nM, respectively.
For `CCCCCCC(Sc1nc2ccc(NCc3ccc(C(F)(F)F)cc3)cc2s1)C(=O)O` (centres undefined), the max activation in data set [1] is 59%; in data set [10], 39%. Besides, the results for the half-maximal effective concentration (EC50) in data set [3], in data set [4] and in data set [5] were over 10000 nM, 1800 nM and 3100 nM, respectively.
Consider `CCCCCCC(Sc1nc2ccc(NCc3cc(Cl)cc(Cl)c3)cc2s1)C(=O)O` (centres undefined), for which the results for the max activation in [1], in [6] and in data set [10] were 19%, 25% and 35%, respectively. The EC50 in data set [3] amounted to 9200 nM; in data set [4], 2900 nM; in [5] it was 3800 nM.
Regarding `CCCCCC[C@H](Sc1nc2ccc(NS(=O)(=O)c3ccc(Cl)cc3Cl)cc2s1)C(=O)O`, the values for the max activation in data set [1], in [6] and in data set [10] were 28%, 13% and 75%, respectively. Moreover, in data set [2], the Activity entry is “Not Active”. Besides, the EC50 in data set [3] was 400 nM; in data set [4] it was 160 nM; in data set [5], 250 nM.
As for `CCCCCCC(Sc1nc2ccc(NCc3cccc(Cl)c3)cc2s1)C(=O)O` (centres undefined), the result in [12] was inactive. In addition, the max activation in [1] was 51%; in data set [10], 47%. Moreover, the values for the EC50 in [4] and in [5] were 1500 nM and 1900 nM, respectively.
As for `CCCCCCC(Sc1nc2ccc(NS(=O)(=O)c3ccc(C(C)(C)C)cc3)cc2s1)C(=O)O` (centres undefined), the outcome in data set [12] was inactive. Besides, the figures for the max activation in data set [1] and in data set [10] were 17% and 30%, respectively. For the same compound, the results for the EC50 in [4] and in data set [5] were 700 nM and 900 nM, respectively.
Consider `CCCCCCC(Sc1nc2ccc(NS(=O)(=O)c3ccc(-c4ccccc4)cc3)cc2s1)C(=O)O` (centres undefined), for which, in data set [12], the outcome was inactive. In addition, the max activation in data set [1] came out at 23%; in data set [10], 26%. For the same compound, the EC50 worked out at 260 nM in [4] and 5000 nM in [5].
Turning to `CCCCCCC(Sc1nc2ccc(NCc3ccc(C(C)(C)C)cc3)cc2s1)C(=O)O` (centres undefined), the outcome in [12] was inactive. Also, the max activation in [1] was found to be 39%; in data set [10] it was 28%. Besides, the EC50 in [4] came to 3700 nM; in data set [5] it was 4000 nM.
